The record followed here is ChEMBL document CHEMBL2169796, “Antiproliferative and antimigratory actions of synthetic long chain n-3 monounsaturated fatty acids in breast cancer cells that overexpress cyclooxygenase-2” (J Med Chem, 2012).

The source made the active and inactive calls. No cut-off for these calls is given here.

Test [1] relates to MDA-MB-468. Kind of test: Proapoptotic activity in human MDA-MB-468 cells assessed as activation of caspase-3 by luminometry. The format is functional, cell-based.
Test [2] relates to MDA-MB-468. Kind of test: Antiproliferative activity against human MDA-MB-468 cells after 48 hrs by MTT assay. Type of test: functional, cell-based. The following applies: MDA-MB-468, 48 h.
Test [3] concerns MDA-MB-468. As to the kind of experiment: Inhibition of cell invasion in human MDA-MB-468 cells overexpressing COX-2 at 20 uM after 20 hrs by matrigel droplet assay relative to untreated-control; values are per cent of control. As to conditions: MDA-MB-468, 20 h.
Test [4] deals with MDA-MB-468. Kind of test: Antiproliferative activity against human MDA-MB-468 cells after 24 hrs by MTT assay. Type of test: functional, cell-based.
In test [5] the target is T1, Prostaglandin G/H synthase 2 (Homo sapiens) (UniProt P35354).
T1 sequence (whole entry): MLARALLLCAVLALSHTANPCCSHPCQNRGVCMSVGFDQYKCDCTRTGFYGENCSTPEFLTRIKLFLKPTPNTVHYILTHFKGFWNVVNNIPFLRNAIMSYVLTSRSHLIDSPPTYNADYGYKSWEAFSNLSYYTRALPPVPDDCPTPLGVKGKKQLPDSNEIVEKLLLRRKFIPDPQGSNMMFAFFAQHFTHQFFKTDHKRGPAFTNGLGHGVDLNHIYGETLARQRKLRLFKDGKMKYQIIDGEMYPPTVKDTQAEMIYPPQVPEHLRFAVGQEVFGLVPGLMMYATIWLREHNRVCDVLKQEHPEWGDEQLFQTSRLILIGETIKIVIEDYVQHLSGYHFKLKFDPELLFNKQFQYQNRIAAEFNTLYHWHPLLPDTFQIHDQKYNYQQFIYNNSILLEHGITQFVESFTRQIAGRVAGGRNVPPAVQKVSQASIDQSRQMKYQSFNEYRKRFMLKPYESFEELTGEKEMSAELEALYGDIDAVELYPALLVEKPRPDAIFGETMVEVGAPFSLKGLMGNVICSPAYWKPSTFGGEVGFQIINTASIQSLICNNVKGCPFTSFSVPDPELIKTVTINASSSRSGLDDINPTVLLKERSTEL
Kind of test: Inhibition of peroxidase activity of COX-2 overexpressed in human MDA-MB-468 cells at 50 uM by spectrophotometry; values are per cent of control.

For test [6], the target named is T1, Prostaglandin G/H synthase 2 (Homo sapiens). Kind of test: Inhibition of COX2 overexpressed in human MDA-MB-468 cells assessed as reduction in basal PGE2 level at 50 uM over 48 hrs by LC-MS-MS assay relative to control; values are per cent of control.
The target is the same in test [7]. As to the kind of experiment: Inhibition of COX-2 overexpressed in human MDA-MB-468 cell lysate assessed as reduction in arachidonic acid-induced PGE2 formation at 50 uM by LC-MS-MS assay; values are per cent of control.
Test [8] relates to MDA-MB-468. Kind of test: Cytotoxicity against human MDA-MB-468 cells assessed as reduction in viable cells after 48 hrs by trypan blue exclusion assay. The format is functional. In short, it runs like this: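 COX-2-overexpressing MDA-MB-468 transfectants exposed to fatty acids at 20 and 50 μM for 48 h; viable cells counted by trypan blue exclusion, expressed as decrease from control.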

Test [9] concerns MDA-MB-468. As to the kind of experiment: Inhibition of cell invasion in human MDA-MB-468 cells overexpressing COX-2 at 20 uM after 20 hrs by matrigel droplet assay relative to untreated-control. The format is functional. In short, it runs like this:
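Cells (3.5 × 10^6/mL) mixed with Matrigel, 20 μL droplets set 5 min at 37 °C, then covered with endothelial growth medium-2 with 10% FBS containing fatty acid (10 or 20 μM) for 20 h at 37 °C, 5% CO2; cells migrating out of droplets counted by phase-contrast microscopy, vs DMSO control.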

For test [10], the target named is T1, Prostaglandin G/H synthase 2 (Homo sapiens). Kind of test: Inhibition of COX2 overexpressed in human MDA-MB-468 cells assessed as reduction in basal PGE2 level at 50 uM over 48 hrs by LC-MS-MS assay relative to control. Type of test: cell-based. The gist of the method: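 Intact COX-2-overexpressing MDA-MB-468 cells given fatty acid (50 μM) for 48 h without added substrate; basal PGE2 in medium measured by LC-MS-MS, as % of control.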

Test [11] has the same target. Kind of test: Inhibition of COX-2 overexpressed in human MDA-MB-468 cell lysate assessed as reduction in arachidonic acid-induced PGE2 formation at 50 uM by LC-MS-MS assay. The format is cell-free. The gist of the method: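 Lysate of confluent COX-2-overexpressing MDA-MB-468 cells incubated with heme (10 μM), arachidonic acid (20 μM) and analogue (50 μM) in Tris-HCl 100 mM pH 8.0; quenched with ice-cold acetonitrile plus PGE2-d4, SPE cleanup, PGE2 quantified by negative-ion ESI LC-MS-MS.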

For test [12] the target is unchanged. Kind of test: Inhibition of COX2 overexpressed in human MDA-MB-468 cells assessed as reduction in arachidonic acid-induced PGE2 production at 50 uM over 48 hrs by LC-MS-MS assay relative to control; values are per cent of control.
Test [13] relates to MDA-MB-468. Kind of test: Inhibition of cell invasion in human MDA-MB-468 cells overexpressing COX-2 at 10 uM after 20 hrs by matrigel droplet assay relative to untreated-control; values are per cent of control. As to conditions: MDA-MB-468, 20 h.

Take `CC/C=C\CCCCCCCCCCCCCCCC(=O)O`: the EC50 (in general, the concentration that produces a half-maximal response) in [1] is 43 µM. Also, inhibition in test [2] was half-maximal at 31 µM (IC50). The compound also came in with a level, % of control at 20 µM in [3] of 75%. For the same compound, the Activity entry in [4] is “Dose-dependent effect”. The values for the residual activity in test [5], in test [6] and in [7] were 62%, 46% and 42%, respectively. Besides, the result in test [8] was inactive.

For the compound `CC/C=C\CCCCCCCCCCCC(=O)O`, the EC50 in [1] is more than 100 µM. For the same compound, the IC50 (in general, the midpoint of a concentration-inhibition curve) in test [2] was more than 100 µM. In addition, the inhibition result in [9] and in test [10] was “inactive” throughout. Moreover, the Activity result in test [4] was “Dose-dependent effect”; in test [8], 25%.

On to `CC/C=C\C/C=C\C/C=C\C/C=C\C/C=C\CCCC(=O)O` [ICOSAPENT], for which the EC50 in [1] is more than 100 µM. The compound also yielded a 50% inhibitory concentration (IC50) in test [2] of more than 100 µM.

As to `CC/C=C\CCCCCCCCCCCCCCC(=O)O`, the EC50 in [1] is 43 µM. In [2], this compound showed an IC50 of 36 µM. Besides, the inhibition result in test [9] and in test [10] was “inactive” throughout. In addition, the Activity entry in [4] is “Dose-dependent effect”; in test [8] it was 20%. The same compound registered a residual activity in [5] of 71%. In addition, in test [11], the inhibition entry is “Active”.

Regarding `CC/C=C\CCCCCCCCCCCCCCCCCC(=O)O`, the residual activity in test [12] was 40%; in test [5], 58%; in test [6] it was 45%; in test [7] it was 42%. Besides, the EC50 in test [1] was 26 µM. For the same compound, in test [2], the IC50 was found to be 21 µM. In test [3], the level, % of control at 20 µM stood at 48%. In test [4], the Activity result was “Dose-dependent effect”. In [13], this compound registered a level, % of control at 10 µM of 48%. Further, the outcome in test [8] was inactive.

`CC/C=C\CCCCCCCCCCCCC(=O)O`: the EC50 in test [1] came to 69 µM. This compound also displayed an IC50 in test [2] of more than 100 µM. Moreover, the inhibition entry in test [9] and in [10] was “inactive” in each case. Besides, the Activity entry in test [4] was “Dose-dependent effect”. Moreover, the outcome in [8] was inactive.

Turning to `CC/C=C\CCCCCCCCCCCCCC(=O)O`, the EC50 in test [1] was determined as 54 µM. Further, the IC50 in test [2] was more than 100 µM. The inhibition result in test [9] and in test [10] was “inactive” in each case. Besides, the Activity entry in [4] is “Dose-dependent effect”. For the same compound, in test [8], the result was inactive.

`CCCCC/C=C\C/C=C\C/C=C\C/C=C\CCCC(=O)O` [ARACHIDONIC ACID]: the EC50 in [1] was more than 100 µM. In test [2], the half-inhibitory concentration (IC50) was more than 100 µM.

For the compound `CC/C=C\CCCCCCCCCCCCCCCCC(=O)O`, the residual activity was 40% in [12], 54% in test [5], 49% in test [6] and 42% in test [7]. Besides, the EC50 in test [1] is 12 µM. In test [2], this compound had an IC50 of 9.3 µM. Moreover, the level, % of control at 20 µM in test [3] was 59%. Also, in [4], the Activity entry was “Dose-dependent effect”. For the same compound, the outcome in test [8] was inactive.
